Test [1] deals with Dual specificity protein kinase CLK2 (Homo sapiens) (UniProt P49760). Kind of test: Inhibition of human recombinant CLK2 at 40 nM related to control ULK1.
In test [2] the target is T1, Serine/threonine-protein kinase 17A (Homo sapiens) (UniProt Q9UEE5).
T1 sequence (whole entry): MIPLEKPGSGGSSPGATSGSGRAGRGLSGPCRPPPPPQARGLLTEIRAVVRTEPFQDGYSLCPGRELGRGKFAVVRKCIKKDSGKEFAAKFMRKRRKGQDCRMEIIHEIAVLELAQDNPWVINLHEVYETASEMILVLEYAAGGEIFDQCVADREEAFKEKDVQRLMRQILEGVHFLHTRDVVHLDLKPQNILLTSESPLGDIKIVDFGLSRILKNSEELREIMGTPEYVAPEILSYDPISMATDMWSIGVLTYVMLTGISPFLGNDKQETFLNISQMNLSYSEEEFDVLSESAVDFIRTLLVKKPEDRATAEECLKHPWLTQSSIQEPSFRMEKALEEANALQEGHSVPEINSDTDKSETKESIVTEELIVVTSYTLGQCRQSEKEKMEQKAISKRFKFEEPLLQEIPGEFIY
Kind of test: Inhibition of human recombinant DRAK1 at 40 nM related to control ULK1.

The species entered for another test is Homo sapiens. Kind of test: Inhibition of human recombinant KHS1 at 40 nM related to control ULK1.
In test [3] the target is Serine-protein kinase ATM (Homo sapiens) (UniProt Q13315). Kind of test: Inhibition of human recombinant ATM at 500 nM related to control ULK1. The procedure, abridged: (§1)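 Panel of 327 recombinant human kinases, each assayed in vitro by radiometric activity assay in duplicate at a single inhibitor concentration per compound, chosen with reference to its ULK1 inhibition. Activity remaining was expressed as percent of vehicle control, and percent inhibition was calculated as 100 minus percent activity remaining.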
Chain of Serine-protein kinase ATM (Homo sapiens) (Q13315 whole entry): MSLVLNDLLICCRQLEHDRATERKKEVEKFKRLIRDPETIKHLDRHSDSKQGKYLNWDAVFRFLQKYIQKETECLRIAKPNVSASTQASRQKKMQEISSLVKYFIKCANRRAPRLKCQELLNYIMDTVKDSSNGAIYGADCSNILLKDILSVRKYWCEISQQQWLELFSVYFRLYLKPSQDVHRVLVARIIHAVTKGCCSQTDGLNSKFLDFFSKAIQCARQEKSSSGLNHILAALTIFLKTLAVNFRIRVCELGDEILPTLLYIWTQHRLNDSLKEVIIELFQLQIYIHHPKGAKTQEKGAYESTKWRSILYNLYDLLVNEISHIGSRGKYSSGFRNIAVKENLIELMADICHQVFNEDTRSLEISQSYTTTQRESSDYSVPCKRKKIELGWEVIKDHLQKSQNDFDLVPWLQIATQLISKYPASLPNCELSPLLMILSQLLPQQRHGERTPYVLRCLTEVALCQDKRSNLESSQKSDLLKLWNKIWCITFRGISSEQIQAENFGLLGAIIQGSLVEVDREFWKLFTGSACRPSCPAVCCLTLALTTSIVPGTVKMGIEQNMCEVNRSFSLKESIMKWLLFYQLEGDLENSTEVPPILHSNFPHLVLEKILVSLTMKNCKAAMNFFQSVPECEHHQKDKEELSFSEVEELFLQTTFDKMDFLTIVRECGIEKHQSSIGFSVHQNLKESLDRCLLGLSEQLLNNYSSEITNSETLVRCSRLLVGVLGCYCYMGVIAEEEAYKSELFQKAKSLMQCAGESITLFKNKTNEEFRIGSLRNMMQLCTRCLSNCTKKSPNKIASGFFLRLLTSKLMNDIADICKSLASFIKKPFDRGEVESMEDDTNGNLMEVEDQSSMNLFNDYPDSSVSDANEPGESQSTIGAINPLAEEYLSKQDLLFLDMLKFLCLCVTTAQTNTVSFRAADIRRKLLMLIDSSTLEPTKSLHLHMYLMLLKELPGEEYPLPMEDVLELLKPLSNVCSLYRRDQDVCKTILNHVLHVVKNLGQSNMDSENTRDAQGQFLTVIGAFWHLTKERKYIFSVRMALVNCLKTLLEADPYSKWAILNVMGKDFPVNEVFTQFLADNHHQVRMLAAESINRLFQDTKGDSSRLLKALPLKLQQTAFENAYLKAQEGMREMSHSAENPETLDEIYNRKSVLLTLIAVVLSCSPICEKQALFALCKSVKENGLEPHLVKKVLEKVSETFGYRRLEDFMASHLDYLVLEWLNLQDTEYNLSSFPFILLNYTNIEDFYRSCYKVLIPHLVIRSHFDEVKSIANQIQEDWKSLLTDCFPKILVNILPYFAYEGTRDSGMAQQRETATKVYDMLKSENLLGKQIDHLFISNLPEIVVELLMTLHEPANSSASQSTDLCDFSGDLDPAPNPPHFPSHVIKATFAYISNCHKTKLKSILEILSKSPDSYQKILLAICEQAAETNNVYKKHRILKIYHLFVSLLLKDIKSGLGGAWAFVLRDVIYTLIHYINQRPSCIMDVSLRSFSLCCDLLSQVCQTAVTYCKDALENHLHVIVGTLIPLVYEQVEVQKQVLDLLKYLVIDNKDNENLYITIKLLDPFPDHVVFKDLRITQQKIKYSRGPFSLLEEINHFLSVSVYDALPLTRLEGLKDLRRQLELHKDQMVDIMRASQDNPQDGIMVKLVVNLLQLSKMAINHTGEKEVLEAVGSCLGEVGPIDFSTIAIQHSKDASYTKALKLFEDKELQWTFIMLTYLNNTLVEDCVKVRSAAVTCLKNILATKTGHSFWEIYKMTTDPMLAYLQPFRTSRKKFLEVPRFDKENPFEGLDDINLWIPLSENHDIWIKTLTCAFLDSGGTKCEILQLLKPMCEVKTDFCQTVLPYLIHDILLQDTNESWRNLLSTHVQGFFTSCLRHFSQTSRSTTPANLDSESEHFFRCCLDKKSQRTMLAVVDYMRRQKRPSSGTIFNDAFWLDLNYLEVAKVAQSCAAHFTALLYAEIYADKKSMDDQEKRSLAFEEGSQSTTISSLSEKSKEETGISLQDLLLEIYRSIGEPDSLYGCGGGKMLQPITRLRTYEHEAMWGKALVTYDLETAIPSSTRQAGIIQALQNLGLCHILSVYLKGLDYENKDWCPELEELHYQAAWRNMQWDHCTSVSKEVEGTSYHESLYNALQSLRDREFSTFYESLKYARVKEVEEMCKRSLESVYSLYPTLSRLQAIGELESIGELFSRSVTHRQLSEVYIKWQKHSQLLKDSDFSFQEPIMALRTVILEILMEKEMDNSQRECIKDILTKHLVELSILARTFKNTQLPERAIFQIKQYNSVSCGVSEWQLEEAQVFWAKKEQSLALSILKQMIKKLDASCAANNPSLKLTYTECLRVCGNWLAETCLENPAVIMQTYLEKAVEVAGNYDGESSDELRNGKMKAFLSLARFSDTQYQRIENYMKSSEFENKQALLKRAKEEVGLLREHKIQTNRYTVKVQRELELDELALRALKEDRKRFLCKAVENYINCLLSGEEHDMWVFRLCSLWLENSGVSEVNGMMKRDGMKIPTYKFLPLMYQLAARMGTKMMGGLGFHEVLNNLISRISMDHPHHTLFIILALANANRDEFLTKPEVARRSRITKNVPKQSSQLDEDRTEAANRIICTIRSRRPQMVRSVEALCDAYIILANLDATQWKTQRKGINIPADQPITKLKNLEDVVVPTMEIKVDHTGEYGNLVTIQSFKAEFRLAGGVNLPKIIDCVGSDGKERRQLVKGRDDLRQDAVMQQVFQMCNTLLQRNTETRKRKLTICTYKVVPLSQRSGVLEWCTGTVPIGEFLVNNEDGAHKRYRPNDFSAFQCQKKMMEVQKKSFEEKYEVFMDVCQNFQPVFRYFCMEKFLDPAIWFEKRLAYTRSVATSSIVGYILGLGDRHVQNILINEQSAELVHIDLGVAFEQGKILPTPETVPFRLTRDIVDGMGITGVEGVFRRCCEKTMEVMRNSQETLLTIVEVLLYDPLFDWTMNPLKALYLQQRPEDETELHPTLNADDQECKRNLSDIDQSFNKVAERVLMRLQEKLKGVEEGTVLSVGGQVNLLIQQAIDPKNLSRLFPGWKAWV

Test [4] deals with Dual specificity tyrosine-phosphorylation-regulated kinase 1A (Homo sapiens) (UniProt Q13627). Kind of test: Inhibition of human recombinant DYRK1A at 500 nM related to control ULK1.
The target of test [5] is T2, Ephrin type-B receptor 4 (Homo sapiens) (UniProt P54760).
T2 sequence (whole entry): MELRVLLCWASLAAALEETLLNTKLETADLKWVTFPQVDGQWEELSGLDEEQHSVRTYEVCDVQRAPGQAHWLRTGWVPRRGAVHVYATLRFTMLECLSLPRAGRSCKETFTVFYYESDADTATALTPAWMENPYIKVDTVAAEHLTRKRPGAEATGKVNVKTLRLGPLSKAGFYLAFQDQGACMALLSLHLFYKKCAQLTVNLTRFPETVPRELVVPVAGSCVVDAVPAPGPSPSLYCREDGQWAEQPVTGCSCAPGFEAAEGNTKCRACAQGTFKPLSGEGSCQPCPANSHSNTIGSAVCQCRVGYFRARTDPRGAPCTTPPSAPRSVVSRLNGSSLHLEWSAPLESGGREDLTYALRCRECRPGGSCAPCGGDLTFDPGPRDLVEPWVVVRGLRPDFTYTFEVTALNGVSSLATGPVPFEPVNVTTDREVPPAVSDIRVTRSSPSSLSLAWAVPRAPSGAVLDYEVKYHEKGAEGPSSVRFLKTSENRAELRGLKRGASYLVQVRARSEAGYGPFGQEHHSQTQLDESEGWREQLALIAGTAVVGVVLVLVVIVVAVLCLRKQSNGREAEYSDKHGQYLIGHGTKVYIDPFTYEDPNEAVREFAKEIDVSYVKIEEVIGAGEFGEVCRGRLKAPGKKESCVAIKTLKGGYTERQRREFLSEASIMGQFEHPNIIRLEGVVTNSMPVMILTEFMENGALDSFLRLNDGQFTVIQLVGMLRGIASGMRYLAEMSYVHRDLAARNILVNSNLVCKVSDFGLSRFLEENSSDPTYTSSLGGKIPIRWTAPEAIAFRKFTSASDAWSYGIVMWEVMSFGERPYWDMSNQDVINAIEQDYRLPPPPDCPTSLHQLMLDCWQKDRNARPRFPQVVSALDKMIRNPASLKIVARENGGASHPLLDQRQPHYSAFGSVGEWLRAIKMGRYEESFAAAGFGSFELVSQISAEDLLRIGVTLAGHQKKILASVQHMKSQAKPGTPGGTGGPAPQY
Kind of test: Inhibition of human recombinant EphB4 at 500 nM related to control ULK1.

For test [6], the target named is MAP kinase-activated protein kinase 2 (Homo sapiens) (UniProt P49137). Kind of test: Inhibition of human recombinant MAPKAPK2 at 500 nM related to control ULK1.
Chain of MAP kinase-activated protein kinase 2 (Homo sapiens) (P49137 whole entry, looked up): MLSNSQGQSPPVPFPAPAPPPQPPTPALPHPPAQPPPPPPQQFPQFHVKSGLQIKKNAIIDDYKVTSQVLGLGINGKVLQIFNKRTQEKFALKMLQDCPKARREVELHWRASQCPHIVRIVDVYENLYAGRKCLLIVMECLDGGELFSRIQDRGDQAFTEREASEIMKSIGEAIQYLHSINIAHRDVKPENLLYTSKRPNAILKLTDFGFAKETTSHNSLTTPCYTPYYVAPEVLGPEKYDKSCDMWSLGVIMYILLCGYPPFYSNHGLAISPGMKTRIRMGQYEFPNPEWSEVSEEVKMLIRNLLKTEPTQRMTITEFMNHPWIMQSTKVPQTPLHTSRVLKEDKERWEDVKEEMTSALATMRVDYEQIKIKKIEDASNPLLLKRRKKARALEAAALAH
In test [7] the target is TGF-beta receptor type-2 (Homo sapiens) (UniProt P37173). Kind of test: Inhibition of human recombinant TGFbR2 at 500 nM related to control ULK1.
Chain of TGF-beta receptor type-2 (Homo sapiens) (P37173 whole entry): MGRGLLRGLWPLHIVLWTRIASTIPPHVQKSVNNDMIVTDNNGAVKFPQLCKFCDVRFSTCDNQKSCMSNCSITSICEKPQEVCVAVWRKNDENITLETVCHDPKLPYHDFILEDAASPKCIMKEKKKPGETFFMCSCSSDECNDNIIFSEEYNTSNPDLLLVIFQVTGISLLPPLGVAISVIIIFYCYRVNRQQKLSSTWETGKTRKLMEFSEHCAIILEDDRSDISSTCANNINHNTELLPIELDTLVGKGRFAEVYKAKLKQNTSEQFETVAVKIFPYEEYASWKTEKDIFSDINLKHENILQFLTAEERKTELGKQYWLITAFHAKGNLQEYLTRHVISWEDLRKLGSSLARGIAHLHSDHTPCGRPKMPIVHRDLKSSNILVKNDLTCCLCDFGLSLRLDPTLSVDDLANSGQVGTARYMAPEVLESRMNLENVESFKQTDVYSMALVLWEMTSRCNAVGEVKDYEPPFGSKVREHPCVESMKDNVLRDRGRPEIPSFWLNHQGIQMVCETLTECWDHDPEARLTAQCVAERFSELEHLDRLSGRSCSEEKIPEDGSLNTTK
For test [8], the target named is T3, Activin receptor type-1B (Homo sapiens) (UniProt P36896).
T3 sequence (whole entry): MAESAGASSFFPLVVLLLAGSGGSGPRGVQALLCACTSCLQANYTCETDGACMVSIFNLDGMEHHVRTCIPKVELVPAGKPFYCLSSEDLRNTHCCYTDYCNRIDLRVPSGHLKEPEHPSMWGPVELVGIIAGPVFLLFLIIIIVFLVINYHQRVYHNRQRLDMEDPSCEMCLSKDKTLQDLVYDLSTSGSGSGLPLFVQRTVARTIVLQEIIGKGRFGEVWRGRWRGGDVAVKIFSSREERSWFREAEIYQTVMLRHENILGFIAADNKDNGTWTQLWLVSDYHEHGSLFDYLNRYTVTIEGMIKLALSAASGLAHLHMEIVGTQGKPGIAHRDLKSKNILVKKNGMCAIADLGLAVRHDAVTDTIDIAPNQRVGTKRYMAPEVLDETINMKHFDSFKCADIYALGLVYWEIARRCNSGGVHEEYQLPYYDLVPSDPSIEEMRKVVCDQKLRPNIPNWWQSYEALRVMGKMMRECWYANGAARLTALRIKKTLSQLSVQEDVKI
Kind of test: Inhibition of human recombinant ALK4 at 15 nM in presence of ATP by radiometric assay relative to control. The procedure, abridged:
as §1

The target in test [9] is Cell division cycle 7-related protein kinase (Homo sapiens) (UniProt O00311). Kind of test: Inhibition of human recombinant CDC7 at 15 nM in presence of ATP by radiometric assay relative to control.
Chain of Cell division cycle 7-related protein kinase (Homo sapiens) (O00311 whole entry, looked up): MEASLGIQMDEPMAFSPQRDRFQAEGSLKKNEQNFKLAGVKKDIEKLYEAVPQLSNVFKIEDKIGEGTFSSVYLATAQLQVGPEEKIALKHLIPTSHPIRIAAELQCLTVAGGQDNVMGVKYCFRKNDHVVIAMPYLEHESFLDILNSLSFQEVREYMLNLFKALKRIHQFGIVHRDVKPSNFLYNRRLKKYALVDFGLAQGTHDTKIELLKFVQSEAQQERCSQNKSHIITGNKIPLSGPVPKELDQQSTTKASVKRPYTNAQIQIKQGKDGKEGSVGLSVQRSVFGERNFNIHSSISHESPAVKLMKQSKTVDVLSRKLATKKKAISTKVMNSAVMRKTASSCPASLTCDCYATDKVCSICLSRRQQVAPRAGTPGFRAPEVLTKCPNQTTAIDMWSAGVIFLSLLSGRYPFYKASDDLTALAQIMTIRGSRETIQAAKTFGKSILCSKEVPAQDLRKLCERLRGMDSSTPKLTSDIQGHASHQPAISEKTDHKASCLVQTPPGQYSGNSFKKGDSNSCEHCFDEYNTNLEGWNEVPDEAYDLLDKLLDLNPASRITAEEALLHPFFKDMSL

Experimental findings from ChEMBL document CHEMBL5653631, “A Potent and Selective ULK1 Inhibitor Suppresses Autophagy and Sensitizes Cancer Cells to Nutrient Stress” (iScience, 2018) are described below.

Structures are written as SMILES.

Broadly, the inhibition is the drop in the measured response relative to a control, in per cent.

Chain of Dual specificity protein kinase CLK2 (Homo sapiens) (P49760 whole entry, looked up): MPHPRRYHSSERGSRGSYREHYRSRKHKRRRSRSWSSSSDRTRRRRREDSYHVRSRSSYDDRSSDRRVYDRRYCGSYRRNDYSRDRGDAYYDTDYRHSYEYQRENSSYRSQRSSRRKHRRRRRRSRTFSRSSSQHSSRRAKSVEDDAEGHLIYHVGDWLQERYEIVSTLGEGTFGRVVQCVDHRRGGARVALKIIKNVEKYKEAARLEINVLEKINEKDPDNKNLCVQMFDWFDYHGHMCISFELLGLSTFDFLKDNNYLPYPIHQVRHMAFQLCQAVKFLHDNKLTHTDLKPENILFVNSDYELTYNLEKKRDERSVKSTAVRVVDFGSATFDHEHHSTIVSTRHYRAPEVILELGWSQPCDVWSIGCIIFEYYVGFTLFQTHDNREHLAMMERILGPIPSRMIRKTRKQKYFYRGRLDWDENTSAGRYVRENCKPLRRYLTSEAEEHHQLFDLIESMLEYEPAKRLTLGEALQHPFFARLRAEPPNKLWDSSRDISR

With `O=C(N[C@@H](C1CC1)C(F)(F)F)c1cc(-c2cnn3cc(-c4ccc(F)cc4)cnc23)cs1`, the results for the fold change (FC) (in [1]; in test [2]; in the test filed under Homo sapiens) were 0.26, 1.07 and 0, respectively.
With `CNC(=O)c1ccccc1Oc1nc(Nc2cc(OC)c(OC)c(OC)c2)ncc1Br`, the fold change (FC) in [3] is 0.03; in [4], 0.01; in test [5] it was 0; in test [6], 0; in test [7], 0.03.
`CC(C)[C@H](NC(=O)c1cc(-c2cnn3cc(-c4ccc(OCCN5CCCCC5)cc4)cnc23)cs1)C(F)(F)F`: the inhibition came out at 20% in [8] and 8% in test [9].
